Laboratory results: ChEMBL document CHEMBL5653632, “PRMT5 inhibition disrupts splicing and stemness in glioblastoma” (Nat Commun, 2021)
The source made the active and inactive calls. The calls are words filed in the database; no cut-off is given here.

How the values were obtained:
[1] = Antiproliferative activity against human G583 cells incubated for 9 to 12 days by IncuCyte zoom live-cell imaging analysis; format: functional, cell-based
Procedure, shortened: (§1)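 Adherent culture on poly-L-ornithine/laminin in serum-free NS-A medium with EGF and bFGF (10 ng/mL each) and heparin. Nine concentrations (3 nM–30 µM), three technical replicates per dose, DMSO control, medium and drug refreshed every 5 days, run until DMSO wells were confluent (9–20 days). Confluence was imaged live and normalized to DMSO. Curves were taken at the 95th percentile of time to DMSO confluence, and AAC was calculated.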

[2] = Antiproliferative activity against human G800 cells incubated for 9 to 12 days by IncuCyte zoom live-cell imaging analysis; format: functional, cell-based; procedure, shortened: as §1
[3] = Antiproliferative activity against human G799 cells incubated for 9 to 12 days by IncuCyte zoom live-cell imaging analysis; format: functional, cell-based; procedure, shortened: as §1
[4] = Antiproliferative activity against human G837 cells incubated for 9 to 12 days by IncuCyte zoom live-cell imaging analysis; format: functional, cell-based; procedure, shortened: as §1
[5] = Antiproliferative activity against human BT119 cells incubated for 9 to 12 days by IncuCyte zoom live-cell imaging analysis; format: functional, cell-based
G411 [6] = assay: Antiproliferative activity against human G411 cells incubated for 9 to 12 days by IncuCyte zoom live-cell imaging analysis; format: functional, cell-based; procedure, shortened: as §1
[7] = Antiproliferative activity against human G702 cells incubated for 9 to 12 days by IncuCyte zoom live-cell imaging analysis; format: functional, cell-based; procedure, shortened: as §1
[8] = Antiproliferative activity against human G861 cells incubated for 9 to 12 days by IncuCyte zoom live-cell imaging analysis; format: functional, cell-based; procedure, shortened: as §1
[9] = Antiproliferative activity against human G564 cells incubated for 9 to 12 days by IncuCyte zoom live-cell imaging analysis; format: functional, cell-based; procedure, shortened: as §1
[10] = Antiproliferative activity against human G566 cells incubated for 9 to 12 days by IncuCyte zoom live-cell imaging analysis; format: functional, cell-based; procedure, shortened: as §1
[11] = Antiproliferative activity against human G876 cells incubated for 9 to 12 days by IncuCyte zoom live-cell imaging analysis; format: functional, cell-based; procedure, shortened: as §1
[12] = Antiproliferative activity against human G561 cells incubated for 9 to 12 days by IncuCyte zoom live-cell imaging analysis; format: functional, cell-based; procedure, shortened: as §1
[13] = Antiproliferative activity against human BT069 cells incubated for 9 to 12 days by IncuCyte zoom live-cell imaging analysis; format: functional, cell-based
[14] = Antiproliferative activity against human G851 cells incubated for 9 to 12 days by IncuCyte zoom live-cell imaging analysis; format: functional, cell-based; procedure, shortened: as §1
[15] = Antiproliferative activity against human G523 cells incubated for 9 to 12 days by IncuCyte zoom live-cell imaging analysis; format: functional, cell-based; procedure, shortened: as §1
[16] = Antiproliferative activity against human G895 cells incubated for 9 to 12 days by IncuCyte zoom live-cell imaging analysis; format: functional, cell-based; procedure, shortened: as §1
[17] = Antiproliferative activity against human BT147 cells incubated for 9 to 12 days by IncuCyte zoom live-cell imaging analysis; format: functional, cell-based
G561 [18] = assay: Antiproliferative activity against human G561 cells at 1 uM incubated for 9 to 12 days by IncuCyte zoom live-cell imaging analysis; format: functional, cell-based; settings: time 9-12 day
Procedure, shortened: (§2)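 Adherent GSCs were cultured in serum-free medium with EGF and bFGF on poly-L-ornithine/laminin and plated in triplicate in 96-well plates. They were treated at 1 µM, with 1 µM SGC2096 or 0.05% DMSO as controls, for 9–12 days or until DMSO wells were confluent. Medium with drug was refreshed every 5 days. IncuCyte confluence was imaged every 8 h and normalized to each well's initial confluence.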

G411 [19] = assay: Antiproliferative activity against human G411 cells at 1 uM incubated for 9 to 12 days by IncuCyte zoom live-cell imaging analysis; format: functional, cell-based; settings: time 9-12 day; procedure, shortened: as §2
G583 [20] = assay: Antiproliferative activity against human G583 cells at 1 uM incubated for 9 to 12 days by IncuCyte zoom live-cell imaging analysis; format: functional, cell-based; settings: time 9-12 day; procedure, shortened: as §2
[21] = Antiproliferative activity against human HF5205 cells incubated for 9 to 12 days by IncuCyte zoom live-cell imaging analysis; format: functional, cell-based; procedure, shortened: as §1
[22] = Antiproliferative activity against human HF7450 cells incubated for 9 to 12 days by IncuCyte zoom live-cell imaging analysis; format: functional, cell-based; procedure, shortened: as §1
[23] = Antiproliferative activity against human HF6562 cells incubated for 9 to 12 days by IncuCyte zoom live-cell imaging analysis; format: functional, cell-based; procedure, shortened: as §1
[24] = Antiproliferative activity against human G477 cells incubated for 9 to 12 days by IncuCyte zoom live-cell imaging analysis; format: functional, cell-based; procedure, shortened: as §1
[25] = Antiproliferative activity against human G626 cells incubated for 9 to 12 days by IncuCyte zoom live-cell imaging analysis; format: functional, cell-based; procedure, shortened: as §1
[26] = biological target: Protein arginine N-methyltransferase 5 (Homo sapiens) (UniProt O14744); assay: Inhibition of PRMT5 in human G411 cells assessed as reduction in SDMA level at 1 uM after 5 days by Western blot analysis; format: cell-based; settings: time 5.0 day
Chain of Protein arginine N-methyltransferase 5 (Homo sapiens) (O14744 whole entry): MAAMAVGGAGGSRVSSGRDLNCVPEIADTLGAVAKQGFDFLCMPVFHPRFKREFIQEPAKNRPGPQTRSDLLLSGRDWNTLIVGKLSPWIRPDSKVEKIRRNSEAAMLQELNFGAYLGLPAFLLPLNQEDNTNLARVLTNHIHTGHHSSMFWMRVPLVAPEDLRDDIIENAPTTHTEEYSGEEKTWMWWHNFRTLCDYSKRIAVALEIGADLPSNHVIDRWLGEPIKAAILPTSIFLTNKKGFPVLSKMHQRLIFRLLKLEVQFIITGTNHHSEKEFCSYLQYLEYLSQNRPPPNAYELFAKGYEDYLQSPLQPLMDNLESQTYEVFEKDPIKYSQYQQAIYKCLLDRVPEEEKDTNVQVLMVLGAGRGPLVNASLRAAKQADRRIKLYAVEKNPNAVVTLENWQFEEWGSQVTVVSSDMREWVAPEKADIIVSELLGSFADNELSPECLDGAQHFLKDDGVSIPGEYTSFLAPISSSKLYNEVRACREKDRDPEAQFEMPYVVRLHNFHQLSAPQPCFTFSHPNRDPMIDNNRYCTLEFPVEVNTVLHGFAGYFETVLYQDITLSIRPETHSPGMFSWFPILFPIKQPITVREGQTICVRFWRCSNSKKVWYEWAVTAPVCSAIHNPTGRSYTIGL
Procedure, shortened: (§3)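 Symmetric dimethylarginine on SmB/B' was measured by western blot with IRDye secondary antibodies and infrared imaging.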

[27] = biological target: Protein arginine N-methyltransferase 5 (Homo sapiens) (UniProt O14744); assay: Inhibition of PRMT5 in human G561 cells assessed as reduction in SDMA level at 1 uM after 5 days by Western blot analysis; format: cell-based; settings: time 5.0 day; procedure, shortened: as §3
[28] = biological target: Protein arginine N-methyltransferase 5 (Homo sapiens) (UniProt O14744); assay: Inhibition of PRMT5 in human G583 cells assessed as reduction in SDMA level at 1 uM after 5 days by Western blot analysis; format: cell-based; settings: time 5.0 day; procedure, shortened: as §3
[29] = biological target: Protein arginine N-methyltransferase 5 (Homo sapiens) (UniProt O14744); assay: Inhibition of PRMT5 in HFNS cells assessed as reduction in SDMA level at 1 uM after 5 days by Western blot analysis; format: cell-based; settings: time 5.0 day
G561 [30] = assay: Inhibition of colony formation in human G561 cells assessed as reduction in sphere forming capacity at 1 uM incubated for 14 days by limiting dilution assay; format: functional, cell-based; settings: time 14.0 day
Procedure, shortened: (§4)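 Each GSC line was seeded on non-adherent 96-well plates in 1:2 serial dilutions from 2000 to 4 cells per well, six replicates per dilution, in adherent-culture medium. Treatment was 1 µM, with SGC2096 and DMSO as controls, added on day 1 and replenished weekly. Wells were scored for spheres at 1 and 2 weeks, and sphere frequency was estimated by ELDA (single-hit model). n = 3.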

G411 [31] = assay: Inhibition of colony formation in human G411 cells assessed as reduction in sphere forming capacity at 1 uM incubated for 14 days by limiting dilution assay; format: functional, cell-based; settings: time 14.0 day; procedure, shortened: as §4
[32] = biological target: Protein arginine N-methyltransferase 5 (Homo sapiens) (UniProt O14744); assay: Inhibition of PRMT5 in human G729 cells assessed as reduction in SDMA level at 1 uM after 7 days by Western blot analysis; format: cell-based; settings: time 7.0 day
[33] = biological target: Protein arginine N-methyltransferase 5 (Homo sapiens) (UniProt O14744); assay: Inhibition of PRMT5 in human G549 cells assessed as reduction in SDMA level at 1 uM after 7 days by Western blot analysis; format: cell-based; settings: time 7.0 day
G583 [34] = assay: Induction of senescence in human G583 cells at 1 uM after 5 days by SA-beta-galactosidase based assay; format: functional, cell-based; settings: time 5.0 day
Procedure, shortened: (§5)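 GSCs were treated at 1 µM for 5 days, with SGC2096 and DMSO as controls and n = 3. Cells were fixed in 4% paraformaldehyde for 5 min at RT, stained overnight with SA-β-gal solution, and counterstained with nuclear fast red. Blue cells were counted as a fraction of total cells.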

G729 [35] = assay: Induction of senescence in human G729 cells at 1 uM after 5 days by SA-beta-galactosidase based assay; format: functional, cell-based; settings: time 5.0 day; procedure, shortened: as §5
G411 [36] = assay: Induction of apoptosis in human G411 cells at 1 uM after 5 days by Annexin-V staining based IncuCyte live cell imaging analysis; format: functional; settings: time 5.0 day
G583 [37] = assay: Induction of apoptosis in human G583 cells at 1 uM after 5 days by Annexin-V staining based IncuCyte live cell imaging analysis; format: functional; settings: time 5.0 day
G729 [38] = assay: Induction of apoptosis in human G729 cells at 1 uM after 5 days by Annexin-V staining based IncuCyte live cell imaging analysis; format: functional; settings: time 5.0 day

For `O=C(NC[C@H](O)CN1CCc2ccccc2C1)c1ccnc(NC2CCC2)c1`, the EC50 [1] was 0.44 µM, the IC50 [2] was 16.4 µM and the IC50 [3] was 0.68 µM. The IC50 [4] was 5.01 µM, the IC50 [5] was 8.64 µM and the EC50 (G411 [6]) was 0.1 µM. It also gave an IC50 [7] of 1.62 µM, an IC50 [8] of 1.28 µM and an IC50 [9] of 0.23 µM. The IC50 [10] was 2.05 µM, the IC50 [11] was 2.45 µM and the EC50 [12] was 1 µM. The IC50 [13] was 0.69 µM, the IC50 [14] was 0.57 µM and the IC50 [15] was 0.83 µM. The IC50 [16] was 0.64 µM, the IC50 [17] was 0.17 µM and the Activity (G561 [18]) was “Active”. The Activity (G411 [19]) was “Active”, the Activity (G583 [20]) was “Active” and the EC50 [21] was 0.007 µM. The EC50 [22] was 0.155 µM, the EC50 [23] was 0.063 µM and the EC50 [24] was 3.18 µM. For the same molecule, the EC50 [25] was 0.48 µM, the inhibition [26] was “Active” and the inhibition [27] was “Active”. For the same molecule, the inhibition [28] was “Active”, the inhibition [29] was “Active” and the inhibition (G561 [30]) was “Active”. For the same molecule, the inhibition (G411 [31]) was “Active”, the inhibition [32] was “Active” and the inhibition [33] was “Active”. The Activity (G583 [34]) was “Active”, the Activity (G729 [35]) was “Active” and the Activity (G411 [36]) was “Active”. The Activity (G583 [37]) was “Active” and the Activity (G729 [38]) was “Active”.

Molecule `Nc1ncnc2c1ccn2[C@@H]1O[C@H]([C@H](O)c2ccccc2)[C@@H](O)[C@H]1O` has an EC50 [1] of 0.015 µM, an IC50 [2] of 0.12 µM and an IC50 [3] of 0.02 µM. The IC50 [4] was 0.04 µM, the IC50 [5] was 0.23 µM and the EC50 (G411 [6]) was 0.019 µM. It also gave an IC50 [7] of 0.02 µM, an IC50 [8] of 0.04 µM and an IC50 [9] of 0.03 µM. For the same molecule, the IC50 [10] was 0.03 µM, the IC50 [11] was 0.03 µM and the EC50 [12] was 0.01 µM. The IC50 [13] was 0.03 µM, the IC50 [14] was 0.01 µM and the IC50 [15] was 0.01 µM. The IC50 [16] was 0.1 µM, the IC50 [17] was 0.01 µM and the Activity (G561 [18]) was “Active”. For the same molecule, the Activity (G411 [19]) was “Active”, the Activity (G583 [20]) was “Active” and the EC50 [21] was 0.009 µM. For the same molecule, the EC50 [22] was 0.003 µM, the EC50 [23] was 0.00066 µM and the EC50 [24] was 0.04 µM. For the same molecule, the EC50 [25] was 0.01 µM, the inhibition [26] was “Active” and the inhibition [27] was “Active”. The inhibition [28] was “Active”, the inhibition [29] was “Active” and the inhibition (G561 [30]) was “Active”. For the same molecule, the inhibition (G411 [31]) was “Active”, the inhibition [32] was “Active” and the inhibition [33] was “Active”. For the same molecule, the Activity (G583 [34]) was “Active”, the Activity (G729 [35]) was “Active” and the Activity (G411 [36]) was “Active”. For the same molecule, the Activity (G583 [37]) was “Active” and the Activity (G729 [38]) was “Active”.
